A selection: hits, their analogues and other compounds. The true share with any hit is near 1.3%.
PfGluPho inh: PfG6PD (Plasmodium falciparum) enzyme inhibition. PfGluPho enzyme, NADPH resazurin-diaphorase fluorescence. inhibition, % at 20 µM. 350,000 compounds, 0.78% hits;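 active means inhibition reaching at least a set limit at 20 µM in the primary screen, cut at about 59% in these data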;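 further: 0% = DMSO wells with substrate and 100% = DMSO wells lacking glucose-6-phosphate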
Diaphorase act: diaphorase activation or chemical reduction counter-screen; 190,000 compounds, 0.005% hits; Diaphorase/resazurin coupled assay, resorufin fluorescence, 16 min; hits give high values; 1 = vehicle wells, 0 = NADH-free wells; activation factor at 20 µM;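 active means diaphorase activity raised at least twofold by the compound at 20 µM; inactive means activation factor below 2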
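System – purified diaphorase enzyme from Clostridium kluyveri · Input – enzyme 0.07 U/mL final · Also added – final NADH 0.114 mM, resazurin 0.1 mM · Measured by – fluorescence of resorufin, 544 nm excitation, 590 nm emission · Timing – 16 min enzyme reaction, ambient temperature · Measure – resorufin increase flagging diaphorase activators or reducers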
HKDC1 inhibitor: inhibitors of human hexokinase HKDC1. Q2TB90. recombinant HKDC1, G6PDH/diaphorase resazurin coupled fluorescence. inhibition, % at 20 µM. 340,000 compounds, 0.16% hits;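 active means inhibition above about 35% when tested at 20 µM, limit read from the data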;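 further: plate controls were DMSO wells with enzyme for no effect and DMSO wells lacking enzyme for full effect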
Target sequence (Q2TB90 whole entry, looked up): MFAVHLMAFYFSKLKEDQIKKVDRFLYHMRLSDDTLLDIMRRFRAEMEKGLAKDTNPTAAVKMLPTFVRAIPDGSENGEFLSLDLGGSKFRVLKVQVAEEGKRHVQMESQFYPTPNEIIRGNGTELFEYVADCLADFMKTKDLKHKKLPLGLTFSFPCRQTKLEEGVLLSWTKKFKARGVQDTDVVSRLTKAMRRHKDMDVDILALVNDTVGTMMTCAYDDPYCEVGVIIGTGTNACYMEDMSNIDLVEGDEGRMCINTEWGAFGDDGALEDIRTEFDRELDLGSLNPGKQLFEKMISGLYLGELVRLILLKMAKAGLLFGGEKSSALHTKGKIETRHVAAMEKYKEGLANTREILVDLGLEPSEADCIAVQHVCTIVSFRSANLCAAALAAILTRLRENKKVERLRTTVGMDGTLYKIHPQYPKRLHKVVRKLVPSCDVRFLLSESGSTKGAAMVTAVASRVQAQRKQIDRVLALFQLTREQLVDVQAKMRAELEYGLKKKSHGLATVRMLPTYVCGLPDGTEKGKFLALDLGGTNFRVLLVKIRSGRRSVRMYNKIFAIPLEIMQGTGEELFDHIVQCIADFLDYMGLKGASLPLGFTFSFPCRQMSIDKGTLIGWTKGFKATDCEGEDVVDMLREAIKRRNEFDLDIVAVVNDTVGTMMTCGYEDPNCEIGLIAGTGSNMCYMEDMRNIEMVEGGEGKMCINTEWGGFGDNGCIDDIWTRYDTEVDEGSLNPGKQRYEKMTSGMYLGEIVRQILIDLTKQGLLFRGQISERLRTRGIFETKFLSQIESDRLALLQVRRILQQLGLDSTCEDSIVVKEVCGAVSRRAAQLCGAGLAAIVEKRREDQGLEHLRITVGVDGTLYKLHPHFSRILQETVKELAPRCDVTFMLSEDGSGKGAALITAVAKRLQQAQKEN
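Assay system: in-house recombinant HK5 (HKDC1) enzyme. Input: HKDC1 at 5 µg/mL. Medium: Tris pH 8.0 buffer with MgCl2, Tween-20, BSA, BME. Dosing: single 20 µM dose. Schedule: 90 min reaction incubation at room temperature, dark. Signal: resazurin-to-resorufin fluorescence via G6PDH and diaphorase coupling, 525/613 nm. Controls: DMSO-enzyme wells negative, buffer-substituted wells positive.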
Diaphorase inh: inhibits diaphorase or chemically oxidizes, flagging diaphorase assay artifacts. diaphorase resazurin-to-resorufin fluorescence, NADH, 16 min; bacterial (C. kluyveri) enzyme, not human. inhibition, % at 20 µM. 190,000 compounds, 0.69% hits;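 active means primary screen inhibition at 20 µM above a set limit, cut at about 50% in these data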;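 further: plate controls were DMSO with full reaction for no effect and wells lacking NADH for full effect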
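controls = No-NADH positive control and DMSO neutral control | system = Clostridium kluyveri diaphorase enzyme | timing = reaction incubation of 16 min at room temperature | signal = resorufin fluorescence 544/590 nm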
G6PDH counter: counter-screen for G6PDH assay hits: L. mesenteroides G6PDH inhibition; Purified L. mesenteroides G6PDH, diaphorase/resazurin coupled fluorescence, 45 min; inhibition, % at 5 µM; 200,000 compounds, 0.12% hits; AID 1020; in the data active means inhibition above about 50%
PfG6PD confirm: PfG6PD inhibition, single-dose confirmed; inhibition, % at 20 µM; recombinant PfGluPho, NADPH-diaphorase-resazurin fluorescence; 2,400 compounds, 34% hits; shares compounds with PfGluPho inh;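 active means inhibition of at least 50% at 20 µM in any single replicate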;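 further: 0% = DMSO with substrate and 100% = DMSO lacking glucose-6-phosphate substrate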
Diaph ctr 10uM: diaphorase inhibition or oxidation at 10 uM NADPH; diaphorase-coupled resazurin reduction, fluorescence, NADPH 10 uM; shares compounds with PfGluPho inh; inhibition, % at 20 µM; AID 504862; 820 compounds, 39% hits;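 active means average inhibition reaching 50% or more with the compound at 20 µM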;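 further: resorufin red fluorescence formed as diaphorase reduces resazurin using NADPH; 0% = DMSO with enzyme and 100% = DMSO without enzyme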
Diaphorase 30uM: counter-screen for P. falciparum G6PD inhibitors: diaphorase inhibitors, oxidizers. shares compounds with PfGluPho inh. Diaphorase/resazurin coupled assay, resorufin fluorescence, 30 uM NADPH. inhibition, % at 20 µM. 820 compounds, 29% hits;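 active means inhibition averaging 50% or more, tested at 20 µM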;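 further: 0% = DMSO with enzyme and 100% = DMSO wells lacking diaphorase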
* hit, by the source's call.

For Cc1[nH]c(=S)c(C#N)c(C)c1CCC#N the results were PfGluPho inh 68.8*, HKDC1 inhibitor -3.2, PfG6PD confirm 50.7*, Diaph ctr 10uM 10.6 and Diaphorase 30uM -3.1.
For C=CCNC(=O)COC(=O)c1oc2ccccc2c1CSC1CCCCC1 the results were PfGluPho inh 7.9, Diaphorase act 0.9, HKDC1 inhibitor -10.7, Diaphorase inh 9.1 and G6PDH counter -6.3.
`Cc1ccc(Nc2nnc(-c3ccc4c(c3)OCO4)o2)c(C)c1` gave PfGluPho inh 69.7*, HKDC1 inhibitor 0.6 and PfG6PD confirm 39.0.
`CC(=O)Nc1ccc(NC(=O)C2CCC(CNS(=O)(=O)c3cccc4nsnc34)CC2)cc1` (centres undefined) gave PfGluPho inh -10.9, Diaphorase act 1, HKDC1 inhibitor -3.5, Diaphorase inh 1.8 and G6PDH counter 0.4.
`COc1ccc(NS(=O)(=O)c2cc(C)ccc2OC)cc1OC` gave PfGluPho inh -12.6, Diaphorase act 0.9, HKDC1 inhibitor 3.7, Diaphorase inh 10.4 and G6PDH counter -1.9.
For CCSc1nnc(Nc2ccccc2)s1 the results were PfGluPho inh -5.5, Diaphorase act 0.7, HKDC1 inhibitor -5.1, Diaphorase inh 29.8 and G6PDH counter 3.4.
`Cc1ccc(NS(=O)(=O)c2ccccc2Cl)c2c1CC(C)(C)O2` gave PfGluPho inh 109.4*, Diaphorase act 0.8, HKDC1 inhibitor 2.3, Diaphorase inh 20.7, G6PDH counter 10.2, PfG6PD confirm 59.2*, Diaph ctr 10uM 44.1 and Diaphorase 30uM 30.2.
For CC(C)(C)OC(=O)C(C1NC(C(=O)O)C(C)(C)S1)N1C(=O)c2ccccc2C1=O (centres undefined) the results were PfGluPho inh -19.9 and HKDC1 inhibitor -4.4.
For COc1ccc(-c2cc3cc(F)ccc3cn2)cc1 the results were PfGluPho inh 23.7 and HKDC1 inhibitor 7.6.
For CCOc1ncccc1-c1nc(-c2cccs2)no1 the results were PfGluPho inh -2.4 and HKDC1 inhibitor -0.3.
Screening CCOC(=O)N1CCN(Cc2ccccn2)CC1 returned PfGluPho inh -16.9, Diaphorase act 0.9, HKDC1 inhibitor -1.6, Diaphorase inh 13.6 and G6PDH counter 6.7.
Screening Cc1ccc(S(=O)(=O)N2CCN=C2SC(C)c2ccccc2)cc1 (centres undefined) returned PfGluPho inh 54.3 and HKDC1 inhibitor 8.2.
Screening CC(=O)n1cc([C@H]2C=C(C(=O)NCc3ccccc3)O[C@@H](OCc3ccc(CO)cc3)C2)c2ccccc21 returned PfGluPho inh 26.6, Diaphorase act 0.6, HKDC1 inhibitor 3.8, Diaphorase inh 44.3 and G6PDH counter 16.8.
Screening O=C(N/N=C/c1ccccn1)c1cccc(S(=O)(=O)Nc2ccccc2Cl)c1 returned PfGluPho inh 40.5, Diaphorase act 0.9, HKDC1 inhibitor -5.5, Diaphorase inh 11.8 and G6PDH counter 12.0.
For O=C1C=CC2=C3c4cc(O)c(O)cc4CC3(O)COC2=C1O (centres undefined) the results were PfGluPho inh 81.3*, HKDC1 inhibitor 34.4, PfG6PD confirm 68.5*, Diaph ctr 10uM 16.3 and Diaphorase 30uM 22.3.
For CC(=O)Nc1cc(OC(C)=O)c2nonc2c1OC(C)=O the results were PfGluPho inh 79.6*, Diaphorase act 0.2, HKDC1 inhibitor 9.1, Diaphorase inh 76.1*, G6PDH counter 58.6*, PfG6PD confirm 53.5*, Diaph ctr 10uM 17.7 and Diaphorase 30uM 23.8.
For CCOC(=O)c1sc2nccc(OC)c2c1N=CN(C)C the results were PfGluPho inh 0.2, Diaphorase act 1, HKDC1 inhibitor -8.7, Diaphorase inh 4.8 and G6PDH counter 2.0.
`Cc1csc2nc(O)c(C(=O)NCCC3=CCCCC3)c(=O)n12` gave PfGluPho inh 1.4 and HKDC1 inhibitor 8.6.
Screening CCc1ccc(S(=O)(=O)/N=C2\C=C(NS(=O)(=O)c3ccccc3)C(=O)c3ccccc32)cc1 returned PfGluPho inh 23.5 and HKDC1 inhibitor 28.5.
O=C1CCCC(=O)C1C(c1ccc(Cl)cc1)C1C(=O)CCCC1=O was read as PfGluPho inh 77.3*, HKDC1 inhibitor 5.0 and PfG6PD confirm 47.4.
`COc1ccc2ccccc2c1C1CC(=O)N2CN(C3CCCCC3)CSC2=C1C#N` (centres undefined) gave PfGluPho inh 72.1*, Diaphorase act 0.6, HKDC1 inhibitor 13.9, Diaphorase inh 38.3, G6PDH counter 28.9, PfG6PD confirm 64.7*, Diaph ctr 10uM -17.8 and Diaphorase 30uM -21.8.
For CCOC(=O)c1c(NC(=O)CSc2nnc(Cc3ccccc3)o2)sc(C(C)=O)c1C the results were PfGluPho inh -3.3, Diaphorase act 0.8, HKDC1 inhibitor 1.2, Diaphorase inh 16.4 and G6PDH counter -3.7.
Screening CCCCNC(=O)c1ccc(Cn2c(=S)[nH]c3c([nH]c4ccc(OC)cc43)c2=O)cc1 returned PfGluPho inh 3.5, Diaphorase act 1, HKDC1 inhibitor 5.1, Diaphorase inh -2.5 and G6PDH counter -5.0.
Cc1ccc(/C=C/C(=O)NCC2COc3ccccc3O2)o1 (centres undefined) was read as PfGluPho inh 63.1*, Diaphorase act 0.9, HKDC1 inhibitor -6.7, Diaphorase inh 11.2, G6PDH counter 4.3, PfG6PD confirm 47.8*, Diaph ctr 10uM 5.4 and Diaphorase 30uM -7.9.
Screening O=C(c1cc(-c2ccccc2)nc2ccccc12)N1CCCc2ccccc21 returned PfGluPho inh -14.0, Diaphorase act 0.8, HKDC1 inhibitor 18.3, Diaphorase inh 22.4 and G6PDH counter 3.9.
COCCN=c1scc(-c2ccccc2)n1/N=C/c1c[nH]c2ccccc12 was read as PfGluPho inh 31.4, Diaphorase act 0.8, HKDC1 inhibitor -0.9, Diaphorase inh 20.3 and G6PDH counter -16.5.
`O=c1c(O)c(-c2cc(O)c(O)c(O)c2)oc2cc(O)cc(O)c12` gave PfGluPho inh 67.0*, HKDC1 inhibitor 3.0 and PfG6PD confirm 46.7.
`CCOC(=O)C1=C(COc2ccc(C)cc2)NC(=O)NC1c1cc(C)ccc1C` (centres undefined) gave PfGluPho inh -3.2, Diaphorase act 0.9, HKDC1 inhibitor -2.2, Diaphorase inh 14.1 and G6PDH counter -3.4.
COc1cc(CNCc2ccco2)ccc1OCc1ccccc1 was read as PfGluPho inh -0.6, Diaphorase act 1, HKDC1 inhibitor -10.5, Diaphorase inh 1.5 and G6PDH counter -0.4.
Cc1ccc(/C=C/C(=O)NCCc2cccc(Cl)c2)o1 was read as PfGluPho inh 62.5*, HKDC1 inhibitor -3.6, PfG6PD confirm 49.1*, Diaph ctr 10uM -5.9 and Diaphorase 30uM 16.2.
Screening COCCN(CC1CCCN(C2Cc3ccccc3C2)C1)C(=O)c1ccc(C(C)=O)cc1 (centres undefined) returned PfGluPho inh -3.4 and HKDC1 inhibitor -5.3.
O=C(CN1CCOCC1)N1CCN(c2ccc3ccccc3n2)CC1 was read as Diaphorase act 0.9, Diaphorase inh 8.1 and G6PDH counter 7.9.

Assay outcomes deposited in PubChem by Sanford-Burnham Center for Chemical Genomics.
